From ChEMBL document CHEMBL4368889, “Synthesis and evaluation of novel purple acid phosphatase inhibitors” (Medchemcomm, 2019)

Experiments:
[1] = biological target: T1, Fe(3+)-Zn(2+) purple acid phosphatase (Phaseolus vulgaris) (UniProt P80366); experiment: Uncompetitive inhibition of red kidney bean PAP using pNPP as substrate by UV-vis spectrophotometric analysis
T1 sequence (whole entry): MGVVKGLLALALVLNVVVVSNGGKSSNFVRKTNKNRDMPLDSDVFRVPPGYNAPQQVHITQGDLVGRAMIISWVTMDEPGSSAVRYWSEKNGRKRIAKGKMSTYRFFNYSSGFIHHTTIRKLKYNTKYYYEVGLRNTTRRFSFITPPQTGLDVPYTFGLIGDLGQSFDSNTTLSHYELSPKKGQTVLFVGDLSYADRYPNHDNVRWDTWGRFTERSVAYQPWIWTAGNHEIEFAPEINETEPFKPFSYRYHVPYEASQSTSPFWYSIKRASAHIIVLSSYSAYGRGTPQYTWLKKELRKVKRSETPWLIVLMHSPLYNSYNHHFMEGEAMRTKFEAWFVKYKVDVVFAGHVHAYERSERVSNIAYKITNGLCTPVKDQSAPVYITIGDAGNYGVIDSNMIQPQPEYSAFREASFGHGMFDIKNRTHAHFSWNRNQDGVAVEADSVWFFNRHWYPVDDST
Procedure, shortened: (§1)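 Red kidney bean (Phaseolus vulgaris) PAP purified from the beans and used at 7.4 nM. Assays ran at pH 4.9 in 0.1 M sodium acetate with 25% DMSO, at 25 °C. Substrate was pNPP at 1, 3, 5, 7.5, 10 and 12.5 mM, with inhibitor at 50–300 μM. Product formation was read at 405 nm. Kic and Kiuc came from non-linear regression to the general inhibition equation.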

[2] = species on record: Sus scrofa; experiment: Uncompetitive inhibition of fully reduced pig PAP using pNPP as substrate by UV-vis spectrophotometric analysis
Procedure, shortened: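 Pig PAP purified from the uterine fluid of a pregnant sow. Assays ran at pH 4.9 in 0.1 M sodium acetate with 25% DMSO, at 25 °C. pNPP was 1–12.5 mM (six levels) and inhibitor 50–300 μM. Rates were read at 405 nm. Kiuc came from a general inhibition equation fit.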

[3] = Inhibition of pig PAP; design: species or system Sus scrofa
[4] = biological target: T2, Fe(3+)-Zn(2+) purple acid phosphatase (Phaseolus vulgaris, UniProt P80366); experiment: Inhibition of red kidney bean PAP
T2 sequence (P80366 whole entry): T1 sequence (whole entry)
Procedure, shortened: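 PAP purified from Phaseolus vulgaris beans, used at 7.4 nM in 0.1 M sodium acetate pH 4.9 with 25% DMSO at 25 °C. pNPP substrate at 1, 3, 5, 7.5, 10 and 12.5 mM, inhibitor 50–300 μM. Product formation read at 405 nm. Kic and Kiuc came from a non-linear regression to the general inhibition equation.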

[5] = biological target: T1, Fe(3+)-Zn(2+) purple acid phosphatase (Phaseolus vulgaris); experiment: Competitive inhibition of red kidney bean PAP using pNPP as substrate by UV-vis spectrophotometric analysis; procedure, shortened: as §1

Row | Ki [3] [µM] | Ki [4] [µM] | Compound | Kiuc [1] [µM] | Kiuc [2] [µM] | Kic [5] [µM]
1 |  |  | O=C(O)c1cn(Cc2ccccc2)nn1 | 963 | 23 | 
2 |  |  | COc1ccc(Cn2cc(C(=O)O)nn2)cc1 |  | 48 | 
3 | 40 | 30 | VANADATE ION |  |  | 
4 |  |  | Cc1ccc(Cn2cc(C(=O)O)nn2)cc1 |  | 76 | 951
5 |  |  | O=C(O)c1cn(Cc2cccc3ccccc23)nn1 |  | 184 | 2280
6 |  |  | O=C(O)c1cn(Cc2ccccc2Cl)nn1 |  | 276 | 438
7 | 2000 | 2000 | O=P(O)(O)O [PHOSPHORIC ACID] |  |  | 
8 |  |  | O=C(O)c1cn(Cc2ccc(Cl)cc2)nn1 |  | 103 | 1070
9 | 42 | 340 | CC(=O)c1sc(C)nc1-c1ccc(C)cc1 |  |  | 
